Measurements gathered from unrelated publications.
Lines come from different studies, so protocols differ.
Target: Ephrin type-A receptor 4 (EPHA4, Homo sapiens, UniProt P54764)

Cn1cc(-c2cc(F)cc(N3CCn4c(cc5c4CCCC5)C3=O)c2CO)cc(Nc2ccc(N3CCN(C4COC4)CC3)cn2)c1=O — inhibition (enzyme activity; inhibitor; 0.1 µM): 12%
Cc1nn(C)cc1-c1nc2c(N3CCN(Cc4ccc(Cl)cc4)CC3)c(Cl)cnc2[nH]1 — remaining binding (binding; competition with immobilised ligand; 1 µM): 100%
CC(C)(C)c1cc(C=C(C#N)C#N)cc(Br)c1O — remaining activity (enzyme activity; inhibitor; 0.5 µM): 94.7%
COc1ncccc1-c1cnn2ccc(N3CCN(C(=O)OC(C)C)CC3)nc12 — remaining binding (binding; competition with immobilised ligand; 1 µM): 100%
Cn1cc(-c2cccc(N3CCc4c(sc5c4CC(C)(C)C5)C3=O)c2CO)cc(Nc2ccncn2)c1=O — inhibition (enzyme activity; inhibitor; 1 µM): 3%
Nc1ncc(-c2nc(N3CCOCC3)nc(N3CCOCC3)n2)c(C(F)F)n1 — remaining binding (cell-free assay; competition with immobilised ligand; 10 µM): 94%
Cn1cncc1[C@](O)(COc1ccc(C#N)cc1-c1ccc(OC(F)(F)F)cc1)c1ccc(C#N)cc1 — remaining binding (cell-free assay; competition with immobilised ligand; 1 µM): 100%
O=c1[nH]c2ccccc2n1C1CCN(Cc2ccc(-c3[nH]c4cc5ncnc5cc4nc3-c3ccccc3)cc2)CC1 — remaining signal (cell-free assay; 0.5 µM): 97.1%
COc1cc(Nc2ncc(F)c(Nc3ccc4c(n3)NC(=O)C(C)(C)O4)n2)cc(OC)c1OC — inhibition (binding; competition with immobilised ligand; 10 µM): 69%
